FXIa inh = human FXIa protease inhibitors, primary screen, biochemical, 1536-well; Coagulation factor XI (Homo sapiens), P03951; purified FXIa, Boc-Glu-Ala-Arg-AMC fluorogenic substrate; inhibition, % at 5 µM; 220,000 compounds, 0.14% hits;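 active = inhibition of at least 40%; inactive = inhibition below 40%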;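 note: fluorescence of freed AMC excited at 355 nm; 0% = enzyme without compound and 100% = no enzyme blank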
KLK5 inh = human KLK5 protease inhibitors, primary screen, biochemical, 1536-well; Kallikrein-5 (Homo sapiens), Q9Y337; inhibition, % at 5 µM; recombinant hK5, fluorogenic AMC substrate cleavage; 210,000 compounds, 0.59% hits;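 active = inhibition of 40% or more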;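 note: 0% = enzyme controls without compound and 100% = no-enzyme blanks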
thrombin 1536 = human alpha-thrombin inhibitors, primary screen, counter-screen for coagulation protease inhibitor project, biochemical, 1536-well, fluorogenic AMC substrate; Prothrombin (Homo sapiens), P00734; Boc-VPR-AMC fluorogenic substrate cleavage; inhibition, % at 5 µM; 220,000 compounds, 0.26% hits; AID 1046, 2008;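 active = inhibition at or above 40%; inactive = inhibition below 40%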;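 note: 0% = enzyme with no compound and 100% = wells without enzyme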
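Material: human alpha-thrombin enzyme / Medium: pH 7.5 Tris (50 mM) with NaCl 150 mM, Tween 20 0.05% / Compound: single-point dosing at 5 µM, 0.2% DMSO / Incubation: enzyme reaction carried out at room temperature / Detection: AMC fluorescence, 355/460 nm / Read-out basis: percent inhibition scaled between no-compound controls and no-enzyme blanks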
FXIIa inh 1536 = human FXIIa protease inhibitors, primary screen, biochemical, 1536-well; 220,000 compounds, 0.3% hits; purified FXIIa, Boc-QGR-AMC fluorogenic substrate, 2 h; Coagulation factor XII (Homo sapiens), P00748; inhibition, % at 5 µM; in the data active = inhibition above about 40%;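 note: 0% = enzyme with no compound and 100% = blank without enzyme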
Target sequence (P00748 20-372 limits assumed): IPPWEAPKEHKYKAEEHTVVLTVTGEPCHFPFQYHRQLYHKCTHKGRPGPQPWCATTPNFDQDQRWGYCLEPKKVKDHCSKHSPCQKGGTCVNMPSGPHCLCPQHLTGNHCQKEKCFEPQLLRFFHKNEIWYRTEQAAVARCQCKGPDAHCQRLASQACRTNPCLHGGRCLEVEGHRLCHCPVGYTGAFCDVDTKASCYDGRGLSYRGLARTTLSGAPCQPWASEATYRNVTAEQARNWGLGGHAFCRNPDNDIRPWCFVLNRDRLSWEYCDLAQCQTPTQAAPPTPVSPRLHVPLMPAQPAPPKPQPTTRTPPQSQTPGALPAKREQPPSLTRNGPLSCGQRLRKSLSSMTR
Target sequence (P00748 373-615 limits assumed): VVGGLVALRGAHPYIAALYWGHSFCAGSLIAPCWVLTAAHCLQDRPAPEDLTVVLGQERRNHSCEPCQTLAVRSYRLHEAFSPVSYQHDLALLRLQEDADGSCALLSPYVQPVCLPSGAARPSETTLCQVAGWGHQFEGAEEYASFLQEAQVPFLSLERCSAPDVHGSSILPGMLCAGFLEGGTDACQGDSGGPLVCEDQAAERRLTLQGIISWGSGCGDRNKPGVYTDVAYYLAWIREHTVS
Biofilm kill mix = clotrimazole potentiators killing C. albicans biofilm, primary screen, 4-compound mixtures | C. albicans biofilm persisters + clotrimazole, fluorescence viability; primary screen in compound mixtures of four per well | inhibition, % at 7.6 µM | 120,000 compounds, 0.02% hits | AID 1242, 2008;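 active = inhibition above 30.3% in the primary screen of four-compound pools, then above 30% when the compound was retested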;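 note: compounds exposed to preformed 24 h biofilms for 48 h; 0% = untreated biofilm control and 100% = clotrimazole plus chlorhexidine kill blank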
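Test system: C. albicans biofilms. Buffer or medium: RPMI/MOPS medium, pH 7.0. Timing: 48 h compound exposure at 37 °C. Technique: Alamar Blue fluorescence. Evaluation: percent inhibition of biofilm viability.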
Lipid droplet = inhibitors of hepatocyte lipid droplet formation, primary screen, imaging, high-throughput imaging, BODIPY stain. AML12 mouse hepatocytes, oleate lipid droplets. inhibition, % at 6.5 µM. 240,000 compounds, 0.4% hits. AID 1656, 2009;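 active = lipid droplet intensity inhibited by at least 50%, with more than 500 cells counted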
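Material – AML12 mouse liver cells · Also added – oleate loading, 100 µM · Compound dosing – 6.5 µM single-point dosing · Times – overnight treatment with compound plus oleate · Measured by – fluorescence imaging, 20x objective, two fields per well · Read-out – percent inhibition of filter-corrected integrated lipid droplet intensity per well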
* = called active by the depositor; ! = a repeat was not active. Sampled rows, rich in hits. Any-hit rate of the full collection: about 1.1%.

`Cc1ccc2nc(Cl)c(/C=N/NC(=O)[C@H]3C[C@@H]3c3ccccc3)cc2c1` gave FXIa inh 8, KLK5 inh -3, thrombin 1536 4, FXIIa inh 1536 12, Biofilm kill mix 8 and Lipid droplet 105*.
CCC(=O)n1nc(-c2ccc(OC)cc2)nc1SC was read as FXIa inh 6, KLK5 inh -7, thrombin 1536 28, FXIIa inh 1536 11, Biofilm kill mix 15 and Lipid droplet -9.
Screening O=c1c2ccccc2nc2n1CCC2 returned FXIa inh 4, KLK5 inh 60*, thrombin 1536 -2 and FXIIa inh 1536 14.
Screening Nc1ccnn1Cc1ccncc1 returned FXIa inh -5, KLK5 inh -4, thrombin 1536 -1, FXIIa inh 1536 2, Biofilm kill mix 1 and Lipid droplet 1.
COc1ccc(CC(=O)NC2CCCCCC2)c(OC)c1 was read as Lipid droplet -2.
`COc1ccc(N(C(=O)c2ccco2)S(=O)(=O)c2cccc([N+](=O)[O-])c2)cc1` gave FXIa inh 20, KLK5 inh -5, thrombin 1536 58*, FXIIa inh 1536 22 and Lipid droplet 6.
OC1(c2cccc(C(F)(F)F)c2)CCN(Cc2nnnn2Cc2ccccc2)CC1 was read as FXIa inh -2, KLK5 inh -4, thrombin 1536 -3, FXIIa inh 1536 5, Biofilm kill mix 3 and Lipid droplet 5.
For O=c1c2ccccc2nnn1CSc1nnc(COc2ccc(Cl)cc2)n1Cc1ccco1 the results were FXIa inh 1, KLK5 inh 48*, thrombin 1536 1 and FXIIa inh 1536 19.
`O=[N+]([O-])c1ccc(Cl)c(C[n+]2cccc3ccccc32)c1` gave Lipid droplet -8.
`Cc1cc(C)c(NC(=O)C2c3ccccc3Oc3ccccc32)c(C)c1` gave FXIa inh -2, KLK5 inh -7, thrombin 1536 -7, FXIIa inh 1536 6, Biofilm kill mix 10 and Lipid droplet -6.
`CCOC(=O)CSc1nnnn1-c1cccc2ccccc12` gave FXIa inh 14, KLK5 inh 57*, thrombin 1536 19, FXIIa inh 1536 3 and Lipid droplet -4.
COc1cc(C(=O)N/C(=C/c2ccc(F)cc2)C(=O)NC(C(=O)O)c2ccccc2)cc(OC)c1OC (stereo not drawn) was read as Lipid droplet 3.
O=C(CSc1nc2ccccc2s1)N1CCOCC1 was read as FXIa inh 4, KLK5 inh -11, thrombin 1536 -4, FXIIa inh 1536 21 and Lipid droplet 16.
`O=C(O)c1ccc(NCc2nc3ccccc3n2Cc2ccccc2)cc1` gave FXIa inh 24, KLK5 inh 27, thrombin 1536 18, FXIIa inh 1536 101*, Biofilm kill mix -1 and Lipid droplet 2.
For CCOC(=O)c1cnc(-c2ccccc2)nc1Oc1ccc(Cl)c(Cl)c1 the results were FXIa inh 7, KLK5 inh 65*, thrombin 1536 28 and FXIIa inh 1536 5.
For CCCC(=O)N=C1SC2CS(=O)(=O)CC2N1c1ccc(CC)cc1 (stereo not drawn) the results were FXIa inh 26, KLK5 inh -9, thrombin 1536 -6 and FXIIa inh 1536 41*.
For C1CCc2c(nc3nnnn3c2NCC2CC2)C1 the results were FXIa inh -5, KLK5 inh -2, thrombin 1536 -7, FXIIa inh 1536 0, Biofilm kill mix 12 and Lipid droplet 7.
Screening CCCCC(=O)Nc1cc(C(=O)NCCc2ccccc2)ccc1Cl returned FXIa inh 3, KLK5 inh 63*, thrombin 1536 18 and FXIIa inh 1536 19.
For O=C(NCCCN1CCCC1)c1ccc2c(Cl)c3c(nc2c1)CCCC3 the results were FXIa inh -4, KLK5 inh 1, thrombin 1536 3, FXIIa inh 1536 41*, Biofilm kill mix 15 and Lipid droplet 1.
CCOc1ccc(/C=N/n2cnnc2)cc1 was read as FXIa inh -15, KLK5 inh -31, thrombin 1536 -10, FXIIa inh 1536 -5 and Lipid droplet -1.
Cc1ccc(CNC(=S)Nc2ccc(NS(=O)(=O)c3ccc(C)cc3)cc2)cc1 was read as Lipid droplet -57.
CCCCNC(=O)Nc1ccc(C2SCCS2)cc1 was read as FXIa inh 6, KLK5 inh 60*, thrombin 1536 20, FXIIa inh 1536 11, Biofilm kill mix 20 and Lipid droplet -1.
Screening O=[N+]([O-])c1ccc(N2CCN(c3ccccc3)CC2)cc1 returned Lipid droplet 8.
`Cc1cc(Cl)c(S(=O)(=O)NCc2ccncc2)cc1OCC(N)=O` gave FXIa inh 0, KLK5 inh 54*, thrombin 1536 9, FXIIa inh 1536 3 and Lipid droplet 5.
`Cn1c(C(=O)N2CCCC2)cc2c(=O)n(C)c3ccccc3c21` gave FXIa inh 4, KLK5 inh -1, thrombin 1536 0 and FXIIa inh 1536 17.
Screening COc1cc([N+](=O)[O-])cc2sc(NC(C)=O)nc12 returned FXIa inh 60*, KLK5 inh 23, thrombin 1536 39, FXIIa inh 1536 27, Biofilm kill mix 15 and Lipid droplet 0.
Screening Cc1c(C(=O)NC2=NCCS2)cccc1[N+](=O)[O-] returned Lipid droplet 23.
Screening CCC(=O)N/C(=N/c1nc(C)cc(C)n1)Nc1ccccc1 returned FXIa inh 8, KLK5 inh 7, thrombin 1536 4, FXIIa inh 1536 12, Biofilm kill mix 1 and Lipid droplet -1.
`COC(=O)c1c(SCC(=O)Nc2ccc(C)cc2)nc(=O)[nH]c1C` gave FXIa inh 29, KLK5 inh 74*, thrombin 1536 34, FXIIa inh 1536 26, Biofilm kill mix 16 and Lipid droplet 3.
For COC(=O)CNC(=O)CNC(=O)Nc1ccccc1Cl the results were FXIa inh -3, KLK5 inh 41*, thrombin 1536 6, FXIIa inh 1536 7 and Lipid droplet 14.
`COC(=O)C1(C)Cc2cc(OC(C)=O)c(OC(C)=O)cc2N1` (stereo not drawn) gave FXIa inh -5, KLK5 inh -5, thrombin 1536 -4, FXIIa inh 1536 3, Biofilm kill mix 8 and Lipid droplet 4.
Screening Cc1cccc(Nc2nc(N)nc(CCl)n2)c1 returned FXIa inh 30, KLK5 inh 33, thrombin 1536 49*, FXIIa inh 1536 19, Biofilm kill mix 12 and Lipid droplet 6.

Screens (PubChem)
